HGIII-sPLA2 inh – Blocks human group III sPLA2 activity; QFRET BODIPY PC-A2 liposome hydrolysis, fluorescence; inhibition, % at 12.2 µM; hit rate 0.56% among 370,000;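 active means inhibition above mean plus 3 SD of compounds lying within the high and low control bounds, cut at about 19% in these data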;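 further: 0% = median of test compound wells and 100% = no enzyme DMSO wells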
Target sequence (Q9NZ20 whole entry, looked up): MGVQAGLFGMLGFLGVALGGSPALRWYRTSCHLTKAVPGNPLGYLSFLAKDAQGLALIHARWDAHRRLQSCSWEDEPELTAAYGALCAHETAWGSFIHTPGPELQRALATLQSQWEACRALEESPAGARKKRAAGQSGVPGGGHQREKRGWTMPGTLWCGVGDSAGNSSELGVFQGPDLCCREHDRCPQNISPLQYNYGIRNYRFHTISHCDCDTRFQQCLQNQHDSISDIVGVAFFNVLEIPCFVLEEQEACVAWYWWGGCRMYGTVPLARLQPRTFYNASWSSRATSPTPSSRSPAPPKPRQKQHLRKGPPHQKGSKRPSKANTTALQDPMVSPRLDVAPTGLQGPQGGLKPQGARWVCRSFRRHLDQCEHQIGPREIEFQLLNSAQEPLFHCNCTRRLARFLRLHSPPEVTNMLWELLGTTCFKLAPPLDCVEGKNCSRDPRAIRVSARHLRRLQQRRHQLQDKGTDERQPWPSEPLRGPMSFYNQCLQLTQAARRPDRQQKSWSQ
Efflux pump mplx – inhibitors of Candida antifungal efflux pumps expressed in yeast; S. cerevisiae Candida pump triplex, Nile Red efflux; inhibition, % at 10 µM; hit rate 0.44% among 330,000;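 active means plate passing quality check with inhibition over a set limit, or well fluorescence over plate mean plus 4 SD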;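 further: Nile Red retained in pooled yeast measured as flow cytometry median fluorescence; 0% = buffer negative control and 100% = Enniatin B positive control; higher means more Nile Red kept so more efflux inhibition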
TAG inh – reduces triacylglycerol accumulation in H9c2 cells; inhibition, % at 12.5 µM; AID 651582; Nile Red lipid (TAG) fluorescence; cells loaded with 200 µM oleic acid; hit rate 0.66% among 230,000;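 active means pattern-corrected inhibition of lipid staining of at least 50% with the nuclear-stain viability signal not falling by more than 50%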;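 further: 0% = DMSO wells and 100% = triacsin C control wells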
MT1-MMP act inh – inhibitors of human MT1-MMP activation | P50281 | GFP/RFP ratio change, % at 20 µM | hit rate 0.061% among 360,000 | HT1080 RFP-PRO-GFP cells, GFP/RFP ratio fluorescence, overnight; percent of plate control window, DMSO zero | AID 651647;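 active means GFP/RFP ratio change of at least 30% with cell ATP level not reduced by more than half and red fluorescence within 50% of control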
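Material – HT1080 RFP-PRO-GFP cells · Control set – DMSO wells and RFP-L50D-GFP cells · Incubation – overnight cell settling, then overnight compound exposure, 37 °C, 5% CO2 · Compound dosing – single-point 20 µM compound, 1% DMSO · Read-out – GFP/RFP fluorescence ratio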
Cmpd fluor yeast – compound fluorescence in yeast efflux pump counter-screen. hit rate 4% among 1,700. S. cerevisiae AD/pABC3, flow cytometry. shares compounds with Efflux pump mplx. fluorescence ratio to DMSO, % at 10 µM. AID 588517;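 active means fluorescence ratio to DMSO above its plate's cutoff, the plate mean ratio plus 5 SD, cut at about 210% in these data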;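 further: unstained yeast with no Nile Red so the signal is compound autofluorescence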
Mdr1 pump inh – inhibitors of Candida albicans Mdr1 efflux pump; shares compounds with Efflux pump mplx; S. cerevisiae AD/CaMDR1, Nile Red efflux, flow cytometry; inhibition, % at 10 µM; hit rate 1% among 1,700; AID 588518; in the data active means inhibition above about 26%;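 further: 0% = DMSO vehicle and 100% = reference inhibitor; higher means more Nile Red retained so more efflux inhibition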
Cdr2 pump inh – Candida Cdr2 efflux pump inhibition; hit rate 4% among 1,700; Nile Red retention ratio vs DMSO, % at 10 µM; AID 588520; S. cerevisiae AD/CaCDR2, Nile Red retention, flow cytometry; shares compounds with Efflux pump mplx; in the data active means Nile Red retention ratio vs DMSO above about 190%;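 further: higher ratio means more blocking of Cdr2 efflux of the dye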
Cdr1 pump inh – inhibitors of Candida albicans Cdr1 efflux pump; S. cerevisiae AD/CaCDR1, Nile Red efflux, flow cytometry; shares compounds with Efflux pump mplx; hit rate 1% among 1,700; inhibition, % at 10 µM;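 active means inhibition above the screen-wide mean plus twice its standard deviation, cut at about 32% in these data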
The depositor's hits bear a star; · = no result given; ! = not confirmed by another sample. A selection: hits, their analogues and other compounds. The true share with any hit is near 1.3%.

SMILES	HGIII-sPLA2 inh	Efflux pump mplx	TAG inh	MT1-MMP act inh	Cmpd fluor yeast	Mdr1 pump inh	Cdr2 pump inh	Cdr1 pump inh
CCC1CCCCN1C(=O)c1cc2c(=O)n3cccc(C)c3nc2s1 (configuration not stated)	·	1.7*	·	-4.2	106.8	-0.1	95.4	0.0
COc1ccc(OC)c(S(=O)(=O)N/N=C\c2cn(CC(N)=O)c3ccccc23)c1	1.2	0.0	21.3	-3.3	·	·	·	·
CC1=C(C(=O)Nc2ccccc2)C(c2cccc([N+](=O)[O-])c2)Nc2nc3ccccc3n21 (configuration not stated)	-7.6	1.4*	·	-9.0	108.6	-0.2	109.4	-0.1
CCCCCc1cc(=O)oc2c(C(CCN3CCCC(C)C3)c3ccc(N(C)C)cc3)c(OC)cc(OC)c12 (configuration not stated)	·	1.0*	107.4*	-7.2	100.0	-0.1	151.2	0.1
Fc1ccc(NC(=S)Nc2ccccc2OC(F)F)cc1Cl	-4.5	-0.2	·	0.1	·	·	·	·
CC1(C(=O)OCC(=O)Nc2nnc(-c3ccccc3)o2)CC1(Cl)Cl (configuration not stated)	-0.9	0.0	3.4	-0.4	·	·	·	·
CC1=CC2(C)NC(=O)C(C)C12 (configuration not stated)	1.1	·	4.4	1.6	·	·	·	·
CN(CC1CCCN(CCc2ccccc2F)C1)C(=O)c1ccoc1 (configuration not stated)	-2.6	0.1	·	-4.0	·	·	·	·
Cn1ccc(NC(=O)c2ccc(Cl)cc2)n1	14.9	150.6*	-5.9	3.5	105.6	-0.1	100.1	-0.1
CC(C)CC[n+]1ccccc1/C=C/c1ccc(N(C)C)cc1	-33.5	4.0*	·	-129.7	955.1*	3.8	102.2	2.4
CCCCCCCCCC[N+](C)(C)CC/C=C1/c2ccccc2Sc2ccc(Cl)cc21	·	1.8*	·	-27.9	98.2	0.0	116.4	0.0
O=C(CSc1nnc(Cc2cccs2)n1Cc1ccco1)Nc1cccc(Cl)c1	-23.9	-0.1	·	-7.5	136.8	0.2	89.3	2.0
COCCN=c1scc(-c2ccccc2)n1/N=C/c1c[nH]c2ccccc12	-3.1	0.2	·	2.7	·	·	·	·
Cc1cc(/C=N/NC(N)=S)c(C)n1-c1ccc(Cl)c(Cl)c1	9.5	-2.0	47.7	1.4	·	·	·	·
N#Cc1c(-c2ccncc2)c2c([nH]c1=S)CCCC2	2.4	0.1	8.9	5.6	·	·	·	·
Cc1ccc(-n2nc3c(=O)n(CC(=O)NCc4cccs4)nc(C)c3c2C)cc1	0.3	-0.1	·	9.2	99.0	-0.1	105.1	-0.1
O=C1Nc2cc(C(=O)N3CCOCC3)ccc2SC1N1CCOCC1 (configuration not stated)	13.9	18.8*	·	-6.2	95.3	-0.3	107.8	0.1
CC1(C)Cc2c(cnn2-c2ccc(F)cc2)C(NC(=O)c2cnccn2)C1 (configuration not stated)	2.0	6.2*	2.1	-1.0	97.8	-0.3	100.1	0.0
CC(C)N(C[C@@H]1CSCCS(=O)(=O)N1)C(C)C	5.3	·	·	·	·	·	·	·
COc1ccc(CC(=O)O/N=C(\N)c2ccc(OC)cc2)cc1	-4.2	-0.1	-17.7	3.2	113.2	0.0	112.3	0.1
CC(=O)NC(Cc1ccc2c(c1)OCO2)C(=O)N1CCCC1 (configuration not stated)	5.8	·	·	·	·	·	·	·
S=C(Nc1ccccc1)Nc1nc2ccccc2n1CCOc1ccc(Br)cc1	7.3	-0.1	23.2	6.3	·	·	·	·
COc1ccc(N2CCN(Cc3nc4c(c(=O)[nH]c(=O)n4C)n3CCCc3ccccc3)CC2)cc1	1.2	13.7*	·	-3.8	107.8	0.1	114.3	0.1
CSC[C@H]1CN(c2ccccc2)C(=O)[C@@H]1CC(=O)Nc1ccccc1	-7.2	·	-4.4	-0.3	·	·	·	·
CCc1nc2c(OCCC3CCCCC3)cccn2c1N(C)C(=O)c1ccc(OC)cc1	7.4	·	-4.3	-3.7	·	·	·	·
SMILES	HGIII-sPLA2 inh	Efflux pump mplx	TAG inh	MT1-MMP act inh	Cmpd fluor yeast	Mdr1 pump inh	Cdr2 pump inh	Cdr1 pump inh
CCOCCCNC(=O)C(Cc1ccccc1)NS(=O)(=O)c1ccc2c(c1)c(=O)n(C)c(=O)n2C (configuration not stated)	0.5	0.0	2.6	-1.0	·	·	·	·
COc1ccc(S(N)(=O)=O)cc1C(=O)N(C)CC(=O)Nc1ccc(N2CCOCC2)cc1	-3.8	0.4	6.6	1.2	·	·	·	·
COc1ccc(NS(=O)(=O)c2cc(NC(=O)CCc3ccccc3)ccc2N2CCOCC2)cc1	-6.3	·	-9.9	-2.4	·	·	·	·
Cc1cc2oc(=O)c(CC(=O)NCCCN(C)C)c(C)c2c2occ(C(C)(C)C)c12	·	0.9*	·	·	107.8	-0.2	89.3	0.0
C[n+]1ccccc1/C=C/c1ccc(C#N)cc1	11.0	0.0	·	2.2	·	·	·	·
O=C(Cc1cccc(C(F)(F)F)c1)OCN1C(=O)c2ccccc2C1=O	-0.9	1.3*	·	2.6	101.4	-0.3	103.9	-0.1
COc1ccc(CNC(=O)C(=O)NCC2OCCN2S(=O)(=O)c2ccc3c(c2)OCCO3)cc1 (configuration not stated)	7.1	0.0	0.5	3.4	·	·	·	·
CCc1ccc(C2=NN(S(C)(=O)=O)C(c3cccs3)C2)cc1 (configuration not stated)	-12.6	3.0*	-5.0	-45.4	125.1	0.8	151.0	1.2
O=C(COC(=O)c1cccc(F)c1)Nc1ccc2c(c1)OCCO2	-6.1	0.1	1.0	-1.5	·	·	·	·
CC1(C)CC(Cc2ccc(C(F)(F)F)cn2)N(C(=O)OC(C)(C)C)C1 (configuration not stated)	18.7	·	·	2.0	·	·	·	·
CC(=O)N1CCN(S(=O)(=O)c2cccc(C(=O)N(Cc3ccccc3)c3cccc(C)c3)c2)CC1	-4.7	-0.5	8.2	-1.8	·	·	·	·
COc1ccccc1N1CCN(C(=O)c2cc3c(C)nn(-c4ccccc4)c3s2)CC1	1.3	·	·	·	·	·	·	·
CC(C)c1cc(C(=O)NCCc2cccs2)c(N)s1	6.6	·	·	-3.6	·	·	·	·
O=C(NCc1ccco1)/C(=C/C=C\c1ccccc1)NC(=O)c1ccc(Br)o1	5.1	7.6*	-12.5	1.4	111.3	0.0	105.1	0.0
Cc1ccc(S(=O)(=O)Nc2ccc(O)c3ccccc23)c(C)c1	-9.3	0.1	·	5.4	·	·	·	·
CCN(C(=O)CSc1nnc2ccccn12)c1c(N)n(Cc2ccccc2)c(=O)[nH]c1=O	-2.9	5.8*	·	-0.4	76.9	-0.2	91.1	-0.4
CC[N+](C)(C)CC/C=C1/c2ccccc2Sc2ccc(Cl)cc21	-3.6	0.1	-3.9	4.3	100.0	-0.2	102.2	0.0
C=CCNC1=C(Cl)C(=O)N(Cc2ccccc2)C1=O	-0.5	0.5	·	4.1	·	·	·	·
O=C(N/N=C/c1ccccc1)c1ccc2c(c1)OCO2	10.6	0.0	26.2	-1.7	·	·	·	·
CCc1ccc(C2=CC(c3cc(Br)ccc3F)n3ncnc3N2)cc1 (configuration not stated)	-2.7	0.9*	·	-27.9	101.7	-0.1	105.1	0.0
O=C(c1cn(-c2ccccc2)nc1-c1ccc(F)cc1)N1CCCCC1	-1.6	11.1*	·	-5.3	110.1	0.1	118.5	0.4

Assay outcomes: PubChem, several laboratories
